Published values of several laboratories.
Target: Cholinesterase (BCHE, Equus caballus, UniProt P81908)
Read-out: enzyme activity
Mode: inhibitor

`CC=C1[C@H]2C=C(C)C[C@]1(N)c1cc(C)c(=O)[nH]c1C2` gave an IC50 of 486 µM (Ellman).
`CC(C)(C)OC(=O)N1CCN(c2nccc(NCc3ccccc3)n2)CC1` gave an IC50 of over 100 µM.
`O=C(NCCCNc1c2c(nc3ccccc13)CCCC2)c1ccccc1O` has an IC50 of 0.129 µM (Ellman).
With `CC=C1[C@H]2C=C(C)C[C@]1(N)c1ccc(OC)nc1C2` the IC50 was 904 µM (Ellman).
The IC50 of `CCOc1ccc(C=NNC(=S)NCC(=O)c2cccc(C)c2)cc1` is reported as 300 µM (Ellman).
`CC(=O)N1CCN(c2nccc(NCCc3ccccc3)n2)CC1` has an IC50 of over 100 µM.
With `CC=C1[C@H]2C=C(C)C[C@]1(N)c1cc(CC)c(=O)[nH]c1C2` the IC50 was 60.4 µM (Ellman).
With `C#CCN(C)c1nc(NCCCCC2CCN(Cc3ccccc3)CC2)c(C#N)c(-c2ccccc2)c1C#N` the IC50 was 0.22 µM (Ellman).
For `CCOc1ccc(C=NNC(=S)NCC(=O)c2ccc(-c3ccccc3)cc2)cc1`, the IC50 was 501 µM (Ellman).
The IC50 of `C#CCNc1nc(NCCCCC2CCN(Cc3ccccc3)CC2)c(C#N)cc1C#N` is reported as 0.511 µM (Ellman).
For `CCOc1ccc(C=NNC(=S)NCC(=O)c2ccc(Cl)cc2Cl)cc1`, the IC50 was 331 µM (Ellman).
